Converted amounts (≈) assume the structure as drawn.
Tests used:
[1] = system: Cryptococcus neoformans; experiment: Growth inhibition of Cryptococcus neoformans ATCC 32264 at 7.8 ug/ml incubated for 48 hrs under dark condition by broth microdilution method relative to control; type: functional; details: ATCC 32264, 48 h, read-out: GI
Method in brief: (§1)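 CLSI M27-A3 broth microdilution in RPMI-1640, DMSO ≤1%. Inoculum 1-5 × 10^3 CFU/mL. Incubated 48 h at 30 °C, dark. % inhibition = 100 − (OD405 test − sterility control)/(OD405 growth control − sterility control), with growth and sterility control wells. Triplicate.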

[2] = system: Escherichia coli; experiment: Antibacterial activity against Escherichia coli ATCC 25922 after 24 hrs by resazurin dye based microdilution assay; type: functional; details: ATCC 25922, 24 h
Method in brief: (§2)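 MIC taken as the lowest concentration giving visible inhibition and/or by resazurin (1 mg/mL). Gentamicin was the control. Run in duplicate, repeated at least three times.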

[3] = system: Candida albicans; experiment: Antifungal activity against Candida albicans ATCC 10231 incubated for 48 hrs under dark condition by broth microdilution method; type: functional; details: ATCC 10231, 48 h
Method in brief: (§3)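 CLSI M27-A3 broth microdilution in RPMI-1640, DMSO ≤1%, compounds at 250-0.98 µg/mL final. Inoculum 1-5 × 10^3 CFU/mL. Incubated 48 h at 30 °C in a moist dark chamber, read at OD405. MIC80 and MIC50 taken from % inhibition dose-response curves (mean ± SEM, triplicate). Amphotericin B was the positive control.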

[4] = system: Staphylococcus aureus; experiment: Antibacterial activity against methicillin-sensitive Staphylococcus aureus ATCC 25923 after 24 hrs by resazurin dye based microdilution assay; type: functional; details: ATCC 25923, 24 h; method in brief: as §2
[5] = system: Candida albicans; experiment: Growth inhibition of Candida albicans ATCC 10231 at 3.4 ug/ml incubated for 48 hrs under dark condition by broth microdilution method relative to control; type: functional; details: ATCC 10231, 48 h, read-out: GI
[6] = system: Cryptococcus neoformans; experiment: Growth inhibition of Cryptococcus neoformans ATCC 32264 at 31.25 ug/ml incubated for 48 hrs under dark condition by broth microdilution method relative to control; type: functional; details: ATCC 32264, 48 h, read-out: GI; method in brief: as §1
[7] = system: Staphylococcus aureus; experiment: Antibacterial activity against vancomycin-intermediate Staphylococcus aureus after 24 hrs by resazurin dye based microdilution assay; type: functional; method in brief: as §2
[8] = system: Candida albicans; experiment: Growth inhibition of Candida albicans ATCC 10231 at 125 ug/ml incubated for 48 hrs under dark condition by broth microdilution method relative to control; type: functional; details: ATCC 10231, 48 h, read-out: GI; method in brief: as §1
[9] = system: Cryptococcus neoformans; experiment: Growth inhibition of Cryptococcus neoformans ATCC 32264 at 125 ug/ml incubated for 48 hrs under dark condition by broth microdilution method relative to control; type: functional; details: ATCC 32264, 48 h, read-out: GI; method in brief: as §1
[10] = system: Cryptococcus neoformans; experiment: Antifungal activity against Cryptococcus neoformans ATCC 32264 incubated for 48 hrs under dark condition by broth microdilution method; type: functional; details: ATCC 32264, 48 h; method in brief: as §3
[11] = system: Neisseria gonorrhoeae; experiment: Antibacterial activity against beta lactamase positive Neisseria gonorrhoeae ATCC 31426 by oxidase test; type: functional
Method in brief: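 Agar dilution MIC on GC agar with 1% isovitalex containing increasing compound concentrations. Plates inoculated with about 1×10^4 CFU (5 µL). MIC is the lowest concentration that inhibited growth, with growth confirmed by oxidase test. Run in duplicate, repeated at least three times.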

[12] = system: Candida albicans; experiment: Growth inhibition of Candida albicans ATCC 10231 at 62.5 ug/ml incubated for 48 hrs under dark condition by broth microdilution method relative to control; type: functional; details: ATCC 10231, 48 h, read-out: GI; method in brief: as §1
[13] = system: Klebsiella pneumoniae; experiment: Antibacterial activity against carbapenemase positive Klebsiella pneumoniae BAA 1705 after 24 hrs by resazurin dye based microdilution assay; type: functional; details: BAA 1705, 24 h; method in brief: as §2
[14] = system: Trypanosoma cruzi; experiment: Antitrypanosomal activity against Trypanosoma cruzi Tulahuen intracellular amastigote harboring LacZ infected in human U937 cells after 72 hrs by CPRG/Nonidet reagent based spectrophotometric method; type: functional, cell-based; details: U-937, 72 h
Method in brief: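 U-937 cells at 2.5 × 10^5 cells/mL in RPMI-1640 with 10% serum and 0.1 µg/mL PMA were infected with β-galactosidase-transfected Tulahuen epimastigotes at 5 parasites per cell. Infected cells were exposed to 50, 12.5, 3.125 and 0.78 µg/mL for 72 h. CPRG (100 uM) and 0.1% Nonidet P-40 were added for 3 h, read at 570 nm. EC50 by Probit. Triplicate, at least two experiments; benznidazole as reference.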

[15] = system: Plasmodium falciparum; experiment: Antiplasmodial activity against chloroquine-sensitive Plasmodium falciparum 3D7 assessed as reduction in parasitic LDH activity after 48 hrs by Malstat reagent based […] method; type: functional; details: 3D7, 48 h
Method in brief: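 Unsynchronized P. falciparum 3D7 at 0.5% parasitemia and 1% hematocrit in RPMI with 3% Albumax II. Exposed to 100, 25, 6.25 and 1.56 µg/mL for 48 h at 37 °C under 90% N2/5% CO2/5% O2. After three freeze-thaw cycles, LDH measured with Malstat and NBT/PES, 1 h in the dark, read at 650 nm. IC50 by Probit; triplicate, ≥2 experiments.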

[16] = system: Pseudomonas aeruginosa; experiment: Antibacterial activity against Pseudomonas aeruginosa ATCC 27853 after 24 hrs by resazurin dye based microdilution assay; type: functional; details: ATCC 27853, 24 h; method in brief: as §2
[17] = system: Cryptococcus neoformans; experiment: Growth inhibition of Cryptococcus neoformans ATCC 32264 at 15.62 ug/ml incubated for 48 hrs under dark condition by broth microdilution method relative to control; type: functional; details: ATCC 32264, 48 h, read-out: GI; method in brief: as §1
[18] = system: Cryptococcus neoformans; experiment: Growth inhibition of Cryptococcus neoformans ATCC 32264 at 3.4 ug/ml incubated for 48 hrs under dark condition by broth microdilution method relative to control; type: functional; details: ATCC 32264, 48 h, read-out: GI
[19] = system: Staphylococcus aureus; experiment: Antibacterial activity against methicillin-resistant Staphylococcus aureus ATCC 43300 after 24 hrs by resazurin dye based microdilution assay; type: functional; details: ATCC 43300, 24 h
Method in brief: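 Broth microdilution in Mueller Hinton broth, inoculum 5 × 10^5 – 8 × 10^5. Compound stocks diluted in MHB with 5% DMSO and 0.1% Tween 80. Incubation 24 h at 35-37 °C. MIC is the lowest concentration with visible growth inhibition and/or by resazurin (1 mg/mL) read-out. Gentamicin as control. Run in duplicate, replicated at least three times.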

[20] = system: Candida albicans; experiment: Growth inhibition of Candida albicans ATCC 10231 at 31.25 ug/ml incubated for 48 hrs under dark condition by broth microdilution method relative to control; type: functional; details: ATCC 10231, 48 h, read-out: GI; method in brief: as §1
[21] = system: Candida albicans; experiment: Growth inhibition of Candida albicans ATCC 10231 at 250 ug/ml incubated for 48 hrs under dark condition by broth microdilution method relative to control; type: functional; details: ATCC 10231, 48 h, read-out: GI; method in brief: as §1
[22] = system: Klebsiella pneumoniae; experiment: Antibacterial activity against ESBL positive Klebsiella pneumoniae ATCC 700603 after 24 hrs by resazurin dye based microdilution assay; type: functional; details: Klebsiella pneumoniae, 700603, 24 h; method in brief: as §2
[23] = system: Candida albicans; experiment: Growth inhibition of Candida albicans ATCC 10231 at 15.62 ug/ml incubated for 48 hrs under dark condition by broth microdilution method relative to control; type: functional; details: ATCC 10231, 48 h, read-out: GI; method in brief: as §1
[24] = system: Cryptococcus neoformans; experiment: Growth inhibition of Cryptococcus neoformans ATCC 32264 at 62.5 ug/ml incubated for 48 hrs under dark condition by broth microdilution method relative to control; type: functional; details: ATCC 32264, 48 h, read-out: GI; method in brief: as §1
[25] = system: Candida albicans; experiment: Growth inhibition of Candida albicans ATCC 10231 at 7.8 ug/ml incubated for 48 hrs under dark condition by broth microdilution method relative to control; type: functional; details: ATCC 10231, 48 h, read-out: GI; method in brief: as §1
[26] = system: Cryptococcus neoformans; experiment: Growth inhibition of Cryptococcus neoformans ATCC 32264 at 250 ug/ml incubated for 48 hrs under dark condition by broth microdilution method relative to control; type: functional; details: ATCC 32264, 48 h, read-out: GI; method in brief: as §1
[27] = system: U-937; experiment: Cytotoxicity against human U937 cells after 72 hrs by MTT assay; type: cell-based; details: u-937, 72 h
Method in brief: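 Exponentially growing U-937 at 1 × 10^5 cells/mL in RPMI-1640 with 10% FBS were exposed to 200, 50, 12.5 and 3.125 µg/mL for 72 h at 37 °C, 5% CO2. MTT for 3 h, stopped with isopropanol/SDS, formazan read at 570 nm, blank-corrected. LC50 by Probit from % viability against untreated cells. Triplicate, at least two independent experiments.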

[28] = system: Leishmania panamensis; experiment: Antileshmanial activity against EpiR/GFP fused Leishmania panamensis MHOM/CO/87/UA140 intracellular amastigotes infected in human […] cells after 72 hrs by flow cytometric method; type: functional, cell-based; details: MHOM/CO/87/UA140, 72 h
Method in brief: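 PMA-treated U-937 cells (3 × 10^5 cells/mL) infected with stationary-phase GFP L. panamensis promastigotes (15:1), 3 h at 34 °C, then washed. After 24 h, compounds added at 50, 12.5, 3.125 and 0.78 µg/mL for 72 h at 37 °C. EC50 by Probit; triplicate, two experiments.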

In the case of `Cc1ccc(C2=NN(c3ccccc3)C(c3cccc(Nc4ccnc5cc(Cl)ccc45)c3)C2)cc1` (stereo not given), the inhibition of growth at 7.8 µg/mL [1] is reported as 0%, the MIC [2] is reported as over 1000 µg/mL and the MIC50 [3] is reported as at least 250 µg/mL. The MIC80 [3] was at least 250 µg/mL, the MIC [4] was over 1000 µg/mL and the inhibition of growth at 3.4 µg/mL [5] was 2.29%. The inhibition of growth at 31.25 µg/mL [6] was 1.72%, the MIC [7] was over 1000 µg/mL and the inhibition of growth at 125 µg/mL [8] was 22.9%. For the same compound, the inhibition of growth at 125 µg/mL [9] was 7.45%, the MIC50 [10] was at least 250 µg/mL and the MIC80 [10] was at least 250 µg/mL. For the same compound, the MIC [11] was over 1000 µg/mL, the inhibition of growth at 62.5 µg/mL [12] was 13.1% and the MIC [13] was over 1000 µg/mL. The EC50 [14] was 1.09 µg/mL (≈ 2.23 µM), the EC50 [15] was 13.5 µg/mL (≈ 27.7 µM) and the MIC [16] was over 1000 µg/mL. For the same compound, the inhibition of growth at 15.62 µg/mL [17] was 0.86%, the inhibition of growth at 3.4 µg/mL [18] was 0% and the MIC [19] was over 1000 µg/mL. The inhibition of growth at 31.25 µg/mL [20] was 12%, the inhibition of growth at 250 µg/mL [21] was 28.3% and the MIC [22] was over 1000 µg/mL. For the same compound, the inhibition of growth at 15.62 µg/mL [23] was 7.89%, the inhibition of growth at 62.5 µg/mL [24] was 4.01% and the inhibition of growth at 7.8 µg/mL [25] was 2.53%. It also gave an inhibition of growth at 250 µg/mL [26] of 31.5%, an LC50 [27] of 1.4 µg/mL (≈ 2.86 µM) and an EC50 [28] of 1.83 µg/mL (≈ 3.74 µM).
